Eight compounds from ChEMBL document CHEMBL1821561 (Bioorg Med Chem, 2011) can be followed below.

Where a name gives a salt, the structure may show the parent alone.

A short description of experiment [1]: Displacement of [3H]SCH23390 from dopamine D1-like receptor in pig striatal tissue homogenates after 30 mins by scintillation counting. The format is tissue-based, Sus scrofa, Striatum.
A short description of experiment [2]: Displacement of [3H]-N-methylspiperone from dopamine D2-like receptor in pig striatal tissue homogenates after 30 mins by scintillation counting. In kind it is tissue-based, Sus scrofa, Striatum. In short, it runs like this: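 Porcine striatal membranes with 0.2 nM [3H]-N-methylspiperone plus 50 nM ketanserin to block 5-HT2A sites. Buffer 50 mM HEPES, 4 mM MgCl2, pH 7.4. Nonspecific binding defined with (+)-butaclamol. Incubated 37 °C for 30 min, then filtered and washed with ice-cold Tris/NaCl.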

For experiment [3], the target named is T1, D(1A) dopamine receptor (Homo sapiens, UniProt P21728). The experiment in a line: Intrinsic activity at human dopamine D1 receptor expressed in HEK293 cells assessed as cAMP accumulation after 15 mins relative to dopamine. In kind it is functional, cell-based. In short, it runs like this: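 HEK293 cells stably expressing hD1 (about 1800 fmol/mg) grown to 90–95% confluency. Medium replaced with 500 µM IBMX in EBSS, then drug added in duplicate for 15 min at 37 °C. Stopped with 3% trichloroacetic acid. cAMP measured by [3H]cAMP competition with bovine adrenal binding protein against a standard curve. Maximal response expressed as percent of 10 µM dopamine.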

Experiment [4] deals with T1, D(1A) dopamine receptor. Briefly: Agonist activity at human dopamine D1 receptor expressed in HEK293 cells assessed as cAMP accumulation after 15 mins. The format is functional, cell-based.
The species named for experiment [5] is Sus scrofa. The experiment in a line: Ratio of SKF38393 Ki to compound Ki for dopamine D1-like receptor in pig striatal tissue homogenates. In kind it is tissue-based. To be noted: Striatum.

T1 sequence (P21728 whole entry): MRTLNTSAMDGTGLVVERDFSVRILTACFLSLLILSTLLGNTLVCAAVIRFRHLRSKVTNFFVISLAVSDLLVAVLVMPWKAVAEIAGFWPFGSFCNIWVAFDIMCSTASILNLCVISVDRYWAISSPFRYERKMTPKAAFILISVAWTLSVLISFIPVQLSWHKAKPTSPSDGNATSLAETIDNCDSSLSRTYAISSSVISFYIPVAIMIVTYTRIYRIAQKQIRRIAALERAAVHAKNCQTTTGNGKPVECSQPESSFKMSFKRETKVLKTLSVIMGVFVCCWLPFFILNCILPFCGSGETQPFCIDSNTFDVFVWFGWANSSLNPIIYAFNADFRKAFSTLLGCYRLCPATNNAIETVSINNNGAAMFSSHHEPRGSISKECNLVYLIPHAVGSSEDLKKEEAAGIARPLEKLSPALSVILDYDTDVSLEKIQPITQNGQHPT

In experiment [1], `CN1CCc2cc(Cl)c(O)cc2[C@@H](c2ccccc2)C1` had a Ki of 0.64 nM.

Turning to `Oc1cc2c(cc1O)[C@@H](c1ccccc1)CNCC2`, the Ki stood at 2.36 µM in experiment [2] and 151 nM in experiment [1]. Further, in experiment [3], the Intrinsic activity came to 93%.

Regarding `Oc1cc2c(cc1O)[C@@H]1c3ccccc3CC[C@@H]1NCC2` (racemic), the Ki in experiment [2] was 88 µM; in experiment [1] it was 22000 nM.

For the compound `Oc1cc2c(cc1O)[C@H]1c3ccccc3CC[C@@H]1NCC2` (racemic), the Ki in experiment [2] amounted to 8.48 µM; in experiment [1] it was 257 nM. Further, the Intrinsic activity in experiment [3] worked out at 28%. Besides, the EC50 in experiment [4] was 438 nM.

For the compound `Oc1cc2c(cc1O)[C@H]1c3ccccc3OC[C@@H]1NCC2` (racemic), the Ki in experiment [2] was found to be 44.8 µM; in experiment [1], 186 nM. In addition, the Intrinsic activity in experiment [3] turned out to be 60%. Further, the half-maximal effective concentration (EC50) in experiment [4] is 570 nM.

`Oc1cc2c(cc1O)[C@H]1c3ccccc3SC[C@@H]1NCC2` (racemic): the values for the Ki in experiment [2] and in experiment [1] were 28 µM and 92 nM, respectively. In experiment [3], the Intrinsic activity stood at 21%. Moreover, in experiment [5], the Ratio Ki is 1.6. For the same compound, the EC50 in experiment [4] is 584 nM.

`Oc1cc2c(cc1O)[C@H]1c3ccccc3CN[C@@H]1CC2` (racemic) [DIHYDREXIDINE] returned a Ki in experiment [2] of 0.32 µM. Moreover, the Intrinsic activity in experiment [3] was 103%.

Regarding `CN1CCc2cc(Cl)c(O)cc2[C@H]2c3ccccc3CC[C@@H]21` [ECOPIPAM HYDROCHLORIDE], the inhibitory constant (Ki) in experiment [2] came out at 2.01 µM; in experiment [1], 1.3 nM.
